Measurements: ChEMBL document CHEMBL3822382 (Eur J Med Chem, 2016)
Activity calls are given as the source filed them. The calls are words filed in the database; no cut-off is given here.

Key:
[1] = tested on: HT-29; assay: Growth inhibition of combretastatin A-4 resistant human HT-29 cells after 24 hrs by MTT assay; format: functional, cell-based; details: HT-29, 24 h
Summary of the method: (§1)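 Cells seeded at 5000/well (Ea.hy926 10,000/well) and exposed for 24 h to dilution series of 100 µM–5 pM, with DMSO as solvent control. MTT (0.5 mg/mL final) for 2 h. Formazan dissolved in SDS/acetic acid/DMSO and read at 570 nm against a 630 nm background. Viability taken relative to DMSO controls; IC50 from dose–response curves, mean of four independent experiments.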

[2] = tested on: HT-29; assay: Growth inhibition of combretastatin A-4 resistant human HT-29 cells after 72 hrs by MTT assay; format: functional, cell-based; details: HT-29, 72 h
Summary of the method: (§2)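 5000 cells/well exposed for 72 h to dilution series of 100 µM–5 pM, with DMSO as solvent control. MTT 0.5 mg/mL final for 2 h, absorbance at 570/630 nm. Percentage viable cells taken versus DMSO controls; IC50 from dose–response curves, mean of four independent experiments.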

[3] = Growth inhibition of human 518A2 cells after 72 hrs by MTT assay; format: functional, cell-based; details: 518A2, 72 h; summary of the method: as §2
[4] = Growth inhibition of human 518A2 cells after 24 hrs by MTT assay; format: functional, cell-based; details: 518A2, 24 h; summary of the method: as §1
[5] = Growth inhibition of human KB-V1/Vbl cells after 24 hrs by MTT assay; format: functional; summary of the method: as §1
[6] = Growth inhibition of human MCF7/Topo cells after 24 hrs by MTT assay; format: functional, cell-based; summary of the method: as §1
[7] = organism: Sus scrofa; assay: Inhibition of porcine brain alpha/beta tubulin polymerization at 5 uM measured every 20 sec by microplate reader analysis
[8] = tested on: EA.hy 926; assay: Antivascular activity in human EAhy926 cells assessed as induction of retraction of cells to nodes at 100 nM after 16 hrs by light microscopic analysis; format: functional, cell-based
Summary of the method: (§3)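 Ea.hy926 cells (100,000/well) were seeded on Matrigel-coated coverslips and allowed 12 h to form vessel-like networks. Test agent (CA-4 100 nM; indoles 250 nM) or DMSO was then added for 16 h, and networks were documented by light microscopy. Viability was checked by 2 h MTT (0.5 mg/mL) relative to DMSO controls.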

[9] = Growth inhibition of human MCF7/Topo cells after 72 hrs by MTT assay; format: functional, cell-based
Summary of the method: (§4)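 MTT assay: cells seeded at 5000/well (MCF-7/Topo) or 10,000/well (Ea.hy926), then given dilution series (100 µM–5 pM) or DMSO for 72 h. MTT was added at 0.5 mg/mL final for 2 h, formazan dissolved in SDS/acetic acid/DMSO, and absorbance read at 570 nm with 630 nm background. Viability was set relative to DMSO controls, and IC50 taken as the mean of at least three experiments ± S.D.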

[10] = Cytotoxicity against human EAhy926 cells assessed as cell viability at 100 nM after 16 hrs by MTT assay relative to control; format: cell-based, EA.hy 926; details: read-out: Activity
Summary of the method: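 Ea.hy926 cells (100,000/well) seeded on Matrigel-coated coverslips and left 12 h to form networks, then exposed to compound for 16 h. Viability was read by 2 h MTT (0.5 mg/mL) and absorbance of the formazan, expressed relative to DMSO controls.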

[11] = Growth inhibition of human EAhy926 cells after 72 hrs by MTT assay; format: cell-based; details: EA.hy 926, 72 h; summary of the method: as §4
[12] = tested on: HT-29; assay: Cell cycle arrest in combretastatin A-4 resistant human HT-29 cells assessed as accumulation at G1 phase at 5 uM after 24 hrs by propidium iodide staining-based flow cytometry (reference value: 68.1 +/- 0.3%); format: functional
Summary of the method: (§5)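 HT-29 cells (200,000/well) were treated 24 h with 100 nM indole, 5 μM CA-4 or DMSO. Cells were trypsinized, fixed in 4% formaldehyde (20 min, RT) and permeabilized in 90% ice-cold methanol (30 min). They were immunostained with anti-phospho-histone H3 (Ser10) (5 μg/mL, 37 °C, 1 h) plus an AlexaFluor-488 secondary, then stained with PI/RNase (30 min, 37 °C). Flow cytometry of 10,000 single cells assigned G1/S/G2/M.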

[13] = Growth inhibition of primary chicken fibroblasts after 48 hrs by MTT assay; format: cell-based; details: Gallus gallus, Fibroblast
Summary of the method: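 Chicken heart fibroblasts explanted from 10-day-old embryos, seeded at 10,000/well; cardiomyocytes seeded at 20,000/well. Dilution series given for 48 h, DMSO as control. MTT 0.5 mg/mL for 2 h, absorbance at 570/630 nm. Viability versus DMSO controls; IC50 from dose–response curves, mean of three independent experiments.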

[14] = tested on: EA.hy 926; assay: Antivascular activity in human EAhy926 cells assessed as change in cell morphology from stretched to rounded form at 100 nM after 16 hrs by matrigel based tube formation assay; format: functional; summary of the method: as §3
[15] = tested on: EA.hy 926; assay: Antivascular activity in human EAhy926 cells assessed as disruption of preformed blood vessel lke network at 100 nM after 16 hrs by matrigel based tube formation assay; format: functional, cell-based; summary of the method: as §3
[16] = Cytotoxicity against fertilized white leghorn chicken embryos in CAM model assessed as lethality at 5 nmol after 24 hrs relative to control; format: organism-based, Gallus gallus; details: in vivo
Summary of the method: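 Day-5 fertilized eggs (37 °C, 50-60% humidity) windowed, with 6 mm silicon rings placed on CAM vessels and incubated a further 24 h. Compound diluted to 500 µM in PBS and pipetted inside the ring (10 µL = 5 nmol); DMSO control. Vessel changes documented by stereomicroscopy at 0, 12 and 24 h.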

[17] = tested on: HT-29; assay: Cell cycle arrest in combretastatin A-4 resistant human HT-29 cells assessed as mitotic cells at 5 uM after 24 hrs by propidium iodide/immunostaining method (reference value: 3.1 to 3.2%); format: functional; summary of the method: as §5
[18] = Growth inhibition of p53 null human HCT116 cells after 72 hrs by MTT assay; format: functional, cell-based; details: HCT-116, 72 h
Summary of the method: (§6)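 HCT-116 cells, p53 wild-type or p53-/-, seeded at 5000/well and treated 72 h with dilution series (100 µM–5 pM) or DMSO. MTT 0.5 mg/mL for 2 h, absorbance at 570/630 nm. Viability relative to DMSO controls; IC50 from dose–response curves, mean of three independent experiments ± S.D.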

[19] = tested on: HT-29; assay: Cell cycle arrest in combretastatin A-4 resistant human HT-29 cells assessed as accumulation at S phase at 5 uM after 24 hrs by propidium iodide staining-based flow cytometry (reference value: 13.7 +/- 0.3%); format: functional; summary of the method: as §5
[20] = tested on: HT-29; assay: Cell cycle arrest in combretastatin A-4 resistant human HT-29 cells assessed as accumulation at G2 phase at 5 uM after 24 hrs by propidium iodide staining-based flow cytometry (reference value: 15.6 +/- 0.1%); format: functional; summary of the method: as §5
[21] = Growth inhibition of human HCT116 cells expressing wild type p53 after 72 hrs by MTT assay; format: functional, cell-based; details: HCT-116, 72 h; summary of the method: as §6
[22] = Cell cycle arrest in human 518A2 cells assessed as apoptotic index ratio at 200 nM after 24 hrs by propidium iodide staining-based flow cytometry relative to control; format: functional
[23] = Cell cycle arrest in human 518A2 cells assessed as accumulation at S phase at 200 nM after 24 hrs by propidium iodide staining-based flow cytometry (reference value: 20.4%); format: functional
[24] = Cell cycle arrest in human 518A2 cells assessed as accumulation at G1 phase at 200 nM after 24 hrs by propidium iodide staining-based flow cytometry (reference value: 49.5%); format: functional
[25] = Cell cycle arrest in human 518A2 cells assessed as accumulation at G2/M phase at 200 nM after 24 hrs by propidium iodide staining-based flow cytometry (reference value: 26.3%); format: functional
[26] = Cell cycle arrest in human 518A2 cells assessed as G2/M index ratio at 200 nM after 24 hrs by propidium iodide staining-based flow cytometry relative to control; format: functional
[27] = Cell cycle arrest in human 518A2 cells assessed as accumulation at subG1 phase at 200 nM after 24 hrs by propidium iodide staining-based flow cytometry (reference value: 3.8%); format: functional

| IC50 [1] [nM] | IC50 [2] [nM] | SMILES | IC50 [3] [nM] | IC50 [4] [nM] | IC50 [5] [nM] | IC50 [6] [nM] | other results |
| --- | --- | --- | --- | --- | --- | --- | --- |
| 903 | 223 | COc1cc(-c2ncn(C)c2-c2ccc3c(c2)c(Cl)c(Cl)n3C)cc(Br)c1OC | 223 | 292 | 456 | 208 |  |
| 35.1 | 39.7 | COc1cc(-c2ncn(C)c2-c2ccc3c(c2)c(Cl)cn3C)cc(I)c1OC | 35.7 | 56.7 | 49.8 | 53.3 |  |
| 75.8 | 43.4 | CCn1cc(Cl)c2cc(-c3c(-c4cc(OC)c(OC)c(OC)c4)ncn3C)ccc21 | 33 | 739 | 33.2 | 30.2 |  |
| 246 | 116 | CCn1cc(Cl)c2cc(-c3c(-c4cc(Br)c(OC)c(OC)c4)ncn3C)ccc21 | 82 | 216 | 48.4 | 91.3 | Ratio [22]: 5.1; Activity [23]: 17.4%; Activity [24]: 39.7%; Activity [25]: 35.2%; Ratio [26]: 1.7; Activity [27]: 7.8% |
| 482 | 178 | CCn1cc(Cl)c2cc(-c3c(-c4cc(I)c(OC)c(OC)c4)ncn3C)ccc21 | 168 | 211 | 83.2 | 81.2 |  |
| > 1000 | 793 | CCn1c(Cl)c(Cl)c2cc(-c3c(-c4cc(Br)c(OC)c(OC)c4)ncn3C)ccc21 | 767 | > 1000 | > 1000 | 489 |  |
| 33.7 | 31.4 | COc1cc(-c2ncn(C)c2-c2ccc3c(c2)c(Cl)cn3C)cc(Cl)c1OC | 32.4 | 174 | 37.9 | 26.9 |  |

| SMILES | IC50 [1] [nM] | IC50 [2] [nM] | IC50 [3] [nM] | IC50 [4] [nM] | IC50 [5] [nM] | IC50 [6] [nM] | other results |
| --- | --- | --- | --- | --- | --- | --- | --- |
| COc1ccc(/C=C\c2cc(OC)c(OC)c(OC)c2)cc1O [COMBRETASTATIN A4] |  | > 5000 |  |  |  |  | inhibition [7]: Active; Activity [8]: Active; IC50 [9]: 154 nM; viability at 16 h, 0.1 µM [10]: > 90%; IC50 [11]: 11 nM; Activity [12]: 51.4%; IC50 [13]: 5480 nM; Activity [14]: Active; Activity [15]: Active; mortality at 24 h [16]: 60%; Activity [17]: 10.2%; IC50 [18]: 3.4 nM; Activity [19]: 18.6%; Activity [20]: 18.2%; IC50 [21]: 2.6 nM |
